In test [1] the target is Platelet-derived growth factor receptor beta (Homo sapiens, UniProt P09619). Briefly: Inhibition of PDGFRbeta (unknown origin) using poly (Glu, Tyr) (4:1) as substrate after 30 mins by spectrophotometric analysis.
The subject of test [2] is U-87 MG. Put plainly: Ratio of foretinib IC50 to compound IC50 for human U87MG cells. In kind it is functional, U-87MG ATCC.
Test [3] deals with Hepatocyte growth factor receptor (Homo sapiens, UniProt P08581). Briefly: Inhibition of c-MET (unknown origin) using poly (Glu, Tyr) (4:1) as substrate after 30 mins by spectrophotometric analysis.
Chain of Hepatocyte growth factor receptor (P08581 whole entry): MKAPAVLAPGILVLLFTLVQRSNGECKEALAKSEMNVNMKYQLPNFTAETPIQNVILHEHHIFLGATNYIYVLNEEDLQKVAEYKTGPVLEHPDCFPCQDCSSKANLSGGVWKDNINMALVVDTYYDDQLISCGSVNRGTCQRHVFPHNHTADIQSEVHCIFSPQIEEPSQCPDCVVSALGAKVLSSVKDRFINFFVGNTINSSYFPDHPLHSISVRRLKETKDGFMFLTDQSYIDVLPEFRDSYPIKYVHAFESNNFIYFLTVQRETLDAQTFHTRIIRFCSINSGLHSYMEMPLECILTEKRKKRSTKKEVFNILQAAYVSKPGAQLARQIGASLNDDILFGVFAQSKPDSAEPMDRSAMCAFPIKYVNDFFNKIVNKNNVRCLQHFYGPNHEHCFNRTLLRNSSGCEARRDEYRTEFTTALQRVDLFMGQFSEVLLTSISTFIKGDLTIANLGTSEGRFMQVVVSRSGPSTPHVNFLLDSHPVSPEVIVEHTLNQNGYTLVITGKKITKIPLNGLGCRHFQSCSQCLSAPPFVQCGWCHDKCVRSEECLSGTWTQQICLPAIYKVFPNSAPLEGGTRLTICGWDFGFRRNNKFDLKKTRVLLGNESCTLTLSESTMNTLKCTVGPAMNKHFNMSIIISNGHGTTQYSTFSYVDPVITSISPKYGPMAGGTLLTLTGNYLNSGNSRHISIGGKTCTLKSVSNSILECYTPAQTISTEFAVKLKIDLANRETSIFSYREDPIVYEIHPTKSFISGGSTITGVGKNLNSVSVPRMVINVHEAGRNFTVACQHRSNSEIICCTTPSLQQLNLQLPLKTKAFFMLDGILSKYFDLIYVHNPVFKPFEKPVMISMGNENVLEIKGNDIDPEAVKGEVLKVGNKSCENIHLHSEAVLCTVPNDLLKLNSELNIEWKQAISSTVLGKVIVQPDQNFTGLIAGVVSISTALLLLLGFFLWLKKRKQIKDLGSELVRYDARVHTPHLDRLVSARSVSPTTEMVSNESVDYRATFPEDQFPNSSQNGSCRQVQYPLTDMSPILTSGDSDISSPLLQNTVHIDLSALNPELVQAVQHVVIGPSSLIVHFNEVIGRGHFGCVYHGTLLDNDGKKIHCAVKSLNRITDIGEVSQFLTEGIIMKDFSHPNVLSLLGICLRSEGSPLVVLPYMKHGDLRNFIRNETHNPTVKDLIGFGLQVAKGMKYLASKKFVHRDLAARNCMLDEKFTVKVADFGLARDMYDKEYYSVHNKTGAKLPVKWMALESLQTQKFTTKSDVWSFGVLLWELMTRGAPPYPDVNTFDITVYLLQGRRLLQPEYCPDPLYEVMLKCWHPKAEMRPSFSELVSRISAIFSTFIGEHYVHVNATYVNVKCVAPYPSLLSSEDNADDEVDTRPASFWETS
For test [4], the system named is A549. Put plainly: Cytotoxicity against human A549 cells after 72 hrs by MTT assay. The class given is functional, cell-based. To be noted: A549, 72 h. Put shortly: (§1)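 Cells grown in MEM with 10% FBS; about 4 × 10³ cells per well, preincubated 24 h at 37 °C in 5% CO₂, then exposed to compound for 72 h. Each line tested three times; IC50 is mean of three determinations.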
A general note: Formazan colour is commonly taken as a measure of viable cells.

In test [5] the target is T1, Receptor-type tyrosine-protein kinase FLT3 (Homo sapiens, UniProt P36888).
T1 sequence (P36888 whole entry): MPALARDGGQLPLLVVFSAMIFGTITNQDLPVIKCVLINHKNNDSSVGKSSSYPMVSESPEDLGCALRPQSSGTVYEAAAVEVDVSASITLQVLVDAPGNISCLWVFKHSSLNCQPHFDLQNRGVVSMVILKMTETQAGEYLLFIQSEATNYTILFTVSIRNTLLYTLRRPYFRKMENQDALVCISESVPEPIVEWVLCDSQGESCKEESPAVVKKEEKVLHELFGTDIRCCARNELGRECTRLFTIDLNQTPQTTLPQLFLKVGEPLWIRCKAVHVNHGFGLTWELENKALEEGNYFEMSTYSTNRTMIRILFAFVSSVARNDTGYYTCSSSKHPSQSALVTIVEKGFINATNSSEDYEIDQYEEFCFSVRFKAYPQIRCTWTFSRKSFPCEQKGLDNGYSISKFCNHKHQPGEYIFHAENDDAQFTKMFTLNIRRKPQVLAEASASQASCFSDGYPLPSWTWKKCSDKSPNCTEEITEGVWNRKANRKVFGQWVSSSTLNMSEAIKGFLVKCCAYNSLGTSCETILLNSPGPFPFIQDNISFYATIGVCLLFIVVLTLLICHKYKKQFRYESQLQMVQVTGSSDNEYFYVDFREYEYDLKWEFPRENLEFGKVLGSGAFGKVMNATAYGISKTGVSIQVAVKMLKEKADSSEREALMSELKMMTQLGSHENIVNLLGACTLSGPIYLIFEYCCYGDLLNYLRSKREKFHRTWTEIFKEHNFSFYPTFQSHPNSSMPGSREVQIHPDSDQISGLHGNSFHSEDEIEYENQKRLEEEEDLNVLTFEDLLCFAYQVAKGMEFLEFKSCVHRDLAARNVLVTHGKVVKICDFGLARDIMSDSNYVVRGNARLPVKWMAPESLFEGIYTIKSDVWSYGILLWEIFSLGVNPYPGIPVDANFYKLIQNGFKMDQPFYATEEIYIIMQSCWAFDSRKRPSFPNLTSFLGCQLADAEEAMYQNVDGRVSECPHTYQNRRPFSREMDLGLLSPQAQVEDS
Put plainly: Inhibition of FLT3 (unknown origin) using poly (Glu, Tyr) (4:1) as substrate after 30 mins by spectrophotometric analysis.

For test [6], the target named is Mast/stem cell growth factor receptor Kit (Homo sapiens, UniProt P10721). Briefly: Inhibition of c-KIT (unknown origin) using poly (Glu, Tyr) (4:1) as substrate after 30 mins by spectrophotometric analysis.
The test system of test [7] is MKN-45. Put plainly: Cytotoxicity against human MKN45 cells after 72 hrs by MTT assay. The conditions noted are these: MKN-45, 72 h.
For test [8], the system named is HT-29. Briefly: Ratio of foretinib IC50 to compound IC50 for human HT-29 cells. In kind it is functional.
The target in test [9] is Epidermal growth factor receptor (Homo sapiens, UniProt P00533). Briefly: Inhibition of EGFR (unknown origin) using poly (Glu, Tyr) (4:1) as substrate after 30 mins by spectrophotometric analysis.
Chain of Epidermal growth factor receptor (P00533 whole entry): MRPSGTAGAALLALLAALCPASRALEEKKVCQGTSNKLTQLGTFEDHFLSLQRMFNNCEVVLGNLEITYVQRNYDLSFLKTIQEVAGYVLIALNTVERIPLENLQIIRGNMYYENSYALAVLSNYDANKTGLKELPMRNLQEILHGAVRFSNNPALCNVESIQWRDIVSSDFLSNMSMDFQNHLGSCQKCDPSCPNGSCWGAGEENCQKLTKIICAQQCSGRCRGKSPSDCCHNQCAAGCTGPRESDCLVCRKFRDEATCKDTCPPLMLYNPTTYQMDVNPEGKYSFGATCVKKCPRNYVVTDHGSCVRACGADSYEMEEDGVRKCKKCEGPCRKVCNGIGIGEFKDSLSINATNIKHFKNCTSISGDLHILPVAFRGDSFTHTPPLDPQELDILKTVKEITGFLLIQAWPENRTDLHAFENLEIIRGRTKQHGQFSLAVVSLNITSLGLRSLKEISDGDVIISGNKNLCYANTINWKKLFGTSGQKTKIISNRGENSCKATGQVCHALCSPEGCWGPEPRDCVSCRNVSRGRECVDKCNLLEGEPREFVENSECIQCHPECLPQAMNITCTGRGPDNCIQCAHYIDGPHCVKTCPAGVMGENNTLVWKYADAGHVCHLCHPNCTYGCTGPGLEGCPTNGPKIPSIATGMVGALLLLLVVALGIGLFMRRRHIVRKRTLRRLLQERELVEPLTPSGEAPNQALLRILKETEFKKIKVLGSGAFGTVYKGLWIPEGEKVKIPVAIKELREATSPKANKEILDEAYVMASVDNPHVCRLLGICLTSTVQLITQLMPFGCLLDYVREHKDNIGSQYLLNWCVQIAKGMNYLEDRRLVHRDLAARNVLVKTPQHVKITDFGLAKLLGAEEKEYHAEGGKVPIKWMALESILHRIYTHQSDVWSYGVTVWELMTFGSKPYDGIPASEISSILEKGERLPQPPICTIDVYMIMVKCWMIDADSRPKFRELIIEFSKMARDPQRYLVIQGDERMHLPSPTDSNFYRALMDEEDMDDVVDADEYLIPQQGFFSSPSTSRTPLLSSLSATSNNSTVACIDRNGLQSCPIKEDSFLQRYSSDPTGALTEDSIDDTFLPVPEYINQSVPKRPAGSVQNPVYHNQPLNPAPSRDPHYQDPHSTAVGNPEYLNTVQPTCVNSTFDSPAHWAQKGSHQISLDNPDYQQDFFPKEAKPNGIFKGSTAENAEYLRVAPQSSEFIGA
Test [10] is described as follows: Cytotoxicity against human U87MG cells after 72 hrs by MTT assay. The class given is functional, cell-based, U-87MG ATCC. To be noted: U-87 MG. Put shortly: as §1
For test [11], the system named is HT-29. Put plainly: Cytotoxicity against human HT-29 cells after 72 hrs by MTT assay. The conditions noted are these: HT-29, 72 h.
The target in test [12] is Vascular endothelial growth factor receptor 2 (Homo sapiens, UniProt P35968). Put plainly: Inhibition of VEGFR2 (unknown origin) using poly (Glu, Tyr) (4:1) as substrate after 30 mins by spectrophotometric analysis.
Chain of Vascular endothelial growth factor receptor 2 (P35968 whole entry): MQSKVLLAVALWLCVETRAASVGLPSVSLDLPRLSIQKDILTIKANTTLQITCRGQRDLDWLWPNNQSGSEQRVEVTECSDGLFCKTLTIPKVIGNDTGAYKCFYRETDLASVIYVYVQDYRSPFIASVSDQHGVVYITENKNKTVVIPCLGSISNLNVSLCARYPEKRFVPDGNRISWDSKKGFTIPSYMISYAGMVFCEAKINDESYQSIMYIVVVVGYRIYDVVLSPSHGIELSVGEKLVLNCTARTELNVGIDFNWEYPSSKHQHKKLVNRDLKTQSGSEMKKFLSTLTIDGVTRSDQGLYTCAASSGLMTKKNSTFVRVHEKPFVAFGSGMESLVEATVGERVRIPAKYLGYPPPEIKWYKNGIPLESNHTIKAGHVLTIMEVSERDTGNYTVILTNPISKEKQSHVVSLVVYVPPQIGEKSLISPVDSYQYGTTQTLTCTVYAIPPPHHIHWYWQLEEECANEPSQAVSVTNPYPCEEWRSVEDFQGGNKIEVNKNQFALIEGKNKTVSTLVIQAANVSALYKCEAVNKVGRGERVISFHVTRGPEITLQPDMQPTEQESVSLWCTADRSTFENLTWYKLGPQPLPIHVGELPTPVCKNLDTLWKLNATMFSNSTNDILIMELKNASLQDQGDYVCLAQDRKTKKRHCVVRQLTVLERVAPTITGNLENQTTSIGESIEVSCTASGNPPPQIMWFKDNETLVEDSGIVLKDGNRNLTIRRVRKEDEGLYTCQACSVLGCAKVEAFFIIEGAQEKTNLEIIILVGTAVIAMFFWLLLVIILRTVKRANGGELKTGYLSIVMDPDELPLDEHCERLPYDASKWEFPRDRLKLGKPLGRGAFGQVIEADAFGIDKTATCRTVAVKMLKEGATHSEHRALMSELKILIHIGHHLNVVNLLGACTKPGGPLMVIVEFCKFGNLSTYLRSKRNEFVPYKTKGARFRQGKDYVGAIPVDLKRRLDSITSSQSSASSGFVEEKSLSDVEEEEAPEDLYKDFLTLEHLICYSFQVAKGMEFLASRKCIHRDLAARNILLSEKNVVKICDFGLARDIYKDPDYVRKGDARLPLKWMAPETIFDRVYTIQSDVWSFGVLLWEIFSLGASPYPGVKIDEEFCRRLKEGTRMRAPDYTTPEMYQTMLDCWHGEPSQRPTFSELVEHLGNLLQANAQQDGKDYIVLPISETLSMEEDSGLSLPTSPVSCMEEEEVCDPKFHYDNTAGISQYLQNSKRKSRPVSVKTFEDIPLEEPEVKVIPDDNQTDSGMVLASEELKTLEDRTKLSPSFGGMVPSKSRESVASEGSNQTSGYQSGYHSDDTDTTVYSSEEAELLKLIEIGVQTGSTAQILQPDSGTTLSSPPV
A short description of test [13]: Cytotoxicity against human H460 cells after 72 hrs by MTT assay. To be noted: NCI-H460, 72 h.
A short description of test [14]: Ratio of foretinib IC50 to compound IC50 for human H460 cells. In kind it is functional.

Chain of Platelet-derived growth factor receptor beta (P09619 whole entry): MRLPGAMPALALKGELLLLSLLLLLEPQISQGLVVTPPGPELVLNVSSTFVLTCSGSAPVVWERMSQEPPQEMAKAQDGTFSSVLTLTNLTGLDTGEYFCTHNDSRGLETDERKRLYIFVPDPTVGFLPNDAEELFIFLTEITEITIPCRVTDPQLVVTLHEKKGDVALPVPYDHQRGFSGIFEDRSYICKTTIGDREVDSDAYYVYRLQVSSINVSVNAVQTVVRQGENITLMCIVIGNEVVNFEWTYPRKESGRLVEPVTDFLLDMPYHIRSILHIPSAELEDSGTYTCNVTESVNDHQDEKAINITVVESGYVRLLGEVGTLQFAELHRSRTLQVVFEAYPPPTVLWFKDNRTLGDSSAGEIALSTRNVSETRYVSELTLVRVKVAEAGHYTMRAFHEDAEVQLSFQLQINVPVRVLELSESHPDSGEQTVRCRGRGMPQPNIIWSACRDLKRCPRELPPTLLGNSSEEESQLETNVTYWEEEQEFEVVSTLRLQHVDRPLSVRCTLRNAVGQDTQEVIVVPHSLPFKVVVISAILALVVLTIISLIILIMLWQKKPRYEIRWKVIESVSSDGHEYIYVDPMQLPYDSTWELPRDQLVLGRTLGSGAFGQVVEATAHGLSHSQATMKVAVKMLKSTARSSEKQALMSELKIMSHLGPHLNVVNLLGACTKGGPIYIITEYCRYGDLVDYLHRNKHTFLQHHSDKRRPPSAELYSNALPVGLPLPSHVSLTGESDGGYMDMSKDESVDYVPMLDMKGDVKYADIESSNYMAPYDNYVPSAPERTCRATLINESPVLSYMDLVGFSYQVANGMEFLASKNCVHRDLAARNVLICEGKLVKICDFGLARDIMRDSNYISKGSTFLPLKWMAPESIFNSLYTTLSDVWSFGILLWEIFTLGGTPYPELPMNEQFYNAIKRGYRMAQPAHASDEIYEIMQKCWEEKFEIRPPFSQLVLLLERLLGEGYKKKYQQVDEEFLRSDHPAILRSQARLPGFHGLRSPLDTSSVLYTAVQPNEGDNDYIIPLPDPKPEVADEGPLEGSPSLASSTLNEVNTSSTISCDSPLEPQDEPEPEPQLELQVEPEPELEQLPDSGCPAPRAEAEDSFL

The term IC50 denotes the point on the concentration scale where inhibition reaches its midpoint. A low value points to greater potency in that assay. On to `COc1cc2c(Oc3ccc(NC(=O)c4cc(-c5ccc(C)cc5)ccn4)cc3F)ccnc2cc1OCCCN1CCN(C)CC1`, for which the IC50 in test [1] was 1.42 nM; in [3] it was 1.39 nM; in test [4] it was 100 nM; in test [5] it was 1.08 nM; in test [6], 450 nM; in [7], 73 nM. Further, the IC50 amounted to 90 nM in test [9]; 810 nM in [10]; 26 nM in test [11]; 532 nM in test [12]; 37 nM in [13]. Also, the “Ratio IC50” value in [2] was 1.2; in [8], 7.3; in test [14], 5.8.

Turning to `COc1cc2c(Oc3ccc(NC(=O)c4nccc(-c5ccc(F)cc5F)n4)cc3F)ccnc2cc1OCCCN1CCN(C)CC1`, the 50% inhibitory concentration (IC50) in [4] was determined as 660 nM; in test [7], 440 nM; in test [10], 780 nM; in test [11], 480 nM; in test [13], 450 nM.

Consider `COc1cc2c(Oc3ccc(NC(=O)c4nccc(-c5ccc(C)cc5)n4)cc3F)ccnc2cc1OCCCN1CCCCC1`, for which the IC50 in [4] amounted to 900 nM; in test [7], 580 nM; in [10] it was 1140 nM; in [11] it was 620 nM; in test [13], 230 nM.

On to `COc1cc2c(Oc3ccc(NC(=O)c4cc(-c5ccc(C)cc5)ccn4)cc3F)ccnc2cc1OCCCN1CCOCC1`, for which the IC50 in test [4] was 3450 nM; in [7], 440 nM; in test [10], 6790 nM; in [11], 290 nM; in test [13] it was 570 nM.

On to `COc1cc2c(Oc3ccc(NC(=O)c4cc(-c5ccc(C(F)(F)F)cc5)ccn4)cc3F)ccnc2cc1OCCCN1CCCCC1`, for which the IC50 in test [4] was found to be 1640 nM; in [7], 870 nM; in test [10], 1630 nM; in test [11], 230 nM; in test [13], 360 nM.

The values are drawn from ChEMBL document CHEMBL2434847, “Design, synthesis, and structure-activity relationships of novel 6,7-disubstituted-4-phenoxyquinoline derivatives as potential antitumor agents” (Eur J Med Chem, 2013).
